Source: paper PMC3654864 (Journal of medicinal chemistry, 2012)
Read-outs that look alike come from different tables or passages of the source.

How the values were obtained:
[1] = pH-responsive hydrolysis to emetine in phosphate buffer, quantified by HPLC; format: physicochemical; conditions: for activation to emetine at pH 5.5: pH 5.5, over a 48 h period; for percent emetine released (hydrolysis to emetine) at pH 6.5: phosphate buffer pH 6.5, 37 °C
Method in brief: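 Pure test compound was incubated at 37 °C in aqueous phosphate buffer at pH 5.5, 6.5 or 7.4 for 24–48 h; stability at pH 7.4 was followed up to 5 days. Samples were analysed by HPLC to quantify released emetine. Percent conversion is the percent emetine in the sample mixture.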

[2] = system: PC3 and LNCaP prostate cancer cell lines; experiment: In-vitro cytotoxicity in PC3 and LNCaP, summary statements for both lines; format: cell-based, human
Method in brief: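 MTT colorimetric assay on human prostate cancer cells (androgen receptor-positive LNCaP, androgen receptor-negative PC3). Cells were exposed to six concentrations of test compound for 7 days, with viable cells read spectrophotometrically on days 3, 5 and 7. IC50 was taken from the day-7 read. Emetine was run in the same assay.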

[3] = system: PC3 prostate cancer cell lines; experiment: MTT cytotoxicity assay in PC3 cells; format: cell-based, human
healthy mice = experiment: In-vivo toxicity study in healthy mice; conditions: for toxicity on three-week follow-up: after 100 mg/kg iv daily for five days, studied for three weeks; for appearance of mice / percent weight loss relative to control mice: 33 mg/kg; for appearance of mice: 48 hours; for percent weight loss relative to control mice: within 48 hours of daily dosing; for percent weight change within 48 hours versus control group: 100 mg/kg; for signs of toxicity: 100 mg/kg body weight daily for five days
[4] = system: LNCaP prostate cancer cell lines; experiment: MTT cytotoxicity assay in LNCaP cells; format: cell-based, human; conditions: 7 day, relative to compound 13
[5] = PC3, Figures 4a-f, time at which optimum IC50 is reached or pattern

SMILES: CC[C@H]1CN2CCc3cc(OC)c(OC)cc3[C@@H]2C[C@@H]1C[C@@H]1c2cc(OC)c(OC)cc2CCN1C(=S)[S-].[Na+] [Compound 13]
- activation to emetine at pH 5.5 [1]: activated to emetine
- percent hydrolysis to emetine at pH 5.5 ([1]; phosphate buffer pH 5.5, 37 °C, within 48 hours): about 94.5%
- percent emetine released (hydrolysis to emetine) at pH 6.5 ([1]; within 48 hours): 13.2%
- 7th day IC50 fold higher than emetine ([2]; LNCaP and PC3, 7th day, relative to emetine): about 3 fold
- progress of cytotoxicity (IC50) over day 3, 5 and 7 [3, 5]: an optimum IC50 value was obtained by day 5
- toxicity on three-week follow-up (healthy mice): no noticeable effect of toxicity
- appearance of mice (healthy mice; iv): appeared healthy with no noticeable signs of toxicity
- percent weight loss relative to control mice (healthy mice; iv): no significant difference
- percent weight change within 48 hours versus control group (healthy mice; iv): very similar to that obtained for the control group
- signs of toxicity (healthy mice; iv): no sign of toxicity

SMILES: CC[C@H]1CN2CCc3cc(OC)c(OC)cc3[C@@H]2C[C@@H]1C[C@H]1NCCc2cc(OC)c(OC)cc21.Cl.Cl [emetine, Emetine, reference compound]
- IC50 ([2]; Homo sapiens, LNCaP, read-out: IC50 range of emetine): 23.7 to 32.9 nM
- lethality (healthy mice; iv, 33 mg/kg body weight, within the period of study): did not kill the mice
- average weight loss over a 48 hour period (healthy mice; iv, 33 mg/kg daily dosing): about 3.6%
- appearance of mice (healthy mice; iv): appeared lethargic
- percent weight loss relative to control mice (healthy mice; iv): about 4
- lethality (healthy mice; iv, single dose 100 mg/kg body weight, within 48 hours): killed all three mice

SMILES: CC[C@H]1CN2CCc3cc(OC)c(OC)cc3[C@@H]2C[C@@H]1C[C@@H]1c2cc(OC)c(OC)cc2CCN1C(=S)NCc1ccc(Cl)cc1 [Compound 6]
- progress of cytotoxicity (IC50) over day 3, 5 and 7 [3, 5]: reach an optimum by day 3

SMILES: CC[C@H]1CN2CCc3cc(OC)c(OC)cc3[C@@H]2C[C@@H]1C[C@@H]1c2cc(OC)c(OC)cc2CCN1C(=S)NCc1ccc(OC)cc1 [Compound 5]
- progress of cytotoxicity (IC50) over day 3, 5 and 7 [3, 5]: an optimum IC50 value was obtained by day 5

SMILES: CC[C@H]1CN2CCc3cc(OC)c(OC)cc3[C@@H]2C[C@@H]1C[C@@H]1c2cc(OC)c(OC)cc2CCN1C(=O)NCc1ccc(Cl)cc1 [Compound 9]
- progress of cytotoxicity (IC50) over day 3, 5 and 7 [3, 5]: reach an optimum by day 3

SMILES: CC[C@H]1CN2CCc3cc(OC)c(OC)cc3[C@@H]2C[C@@H]1C[C@@H]1c2cc(OC)c(OC)cc2CCN1C(=O)/C=C(/CC(=O)[O-])C(=O)[O-].[Na+].[Na+] [Compound 27]
- activation to emetine at pH 5.5 [1]: activated to emetine

SMILES: CC[C@H]1CN2CCc3cc(OC)c(OC)cc3[C@@H]2C[C@@H]1C[C@@H]1c2cc(OC)c(OC)cc2CCN1C(=O)NCc1ccccc1 [Compound 7]
- progress of cytotoxicity (IC50) over day 3, 5 and 7 [3]: reach an optimum by day 3

SMILES: CC[C@H]1CN2CCc3cc(OC)c(OC)cc3[C@@H]2C[C@@H]1C[C@@H]1c2cc(OC)c(OC)cc2CCN1C(=O)/C=C\C(=O)O [Compound 21]
- activation to emetine at pH 5.5 [1]: activated to emetine
- percent emetine released (hydrolysis to emetine) at pH 6.5 ([1]; within 48 hours): about 50%

SMILES: CC[C@H]1CN2CCc3cc(OC)c(OC)cc3[C@@H]2C[C@@H]1C[C@@H]1c2cc(OC)c(OC)cc2CCN1C(=O)CCC(=O)[O-].[Na+] [Compound 24]
- progress of cytotoxicity (IC50) over day 3, 5 and 7 [3]: an optimum IC50 value was obtained by day 5

SMILES: CC[C@H]1CN2CCc3cc(OC)c(OC)cc3[C@@H]2C[C@@H]1C[C@@H]1c2cc(OC)c(OC)cc2CCN1C(=O)OCc1ccccc1 [Compound 15]
- progress of cytotoxicity (IC50) over day 3, 5 and 7 [3, 5]: progressive decrease in IC50 values

SMILES: CC[C@H]1CN2CCc3cc(OC)c(OC)cc3[C@@H]2C[C@@H]1C[C@@H]1c2cc(OC)c(OC)cc2CCN1C(=O)/C=C(/C)C(=O)O [Compound 22]
- activation to emetine at pH 5.5 [1]: activated to emetine
- percent emetine released (hydrolysis to emetine) at pH 6.5 ([1]; within 48 hours): ~80%

SMILES: CC[C@H]1CN2CCc3cc(OC)c(OC)cc3[C@@H]2C[C@@H]1C[C@@H]1c2cc(OC)c(OC)cc2CCN1S(=O)(=O)c1ccc(OC)cc1 [Compound 12]
- progress of cytotoxicity (IC50) over day 3, 5 and 7 [3]: an optimum IC50 value was obtained by day 5

SMILES: CC[C@H]1CN2CCc3cc(OC)c(OC)cc3[C@@H]2C[C@@H]1C[C@@H]1c2cc(OC)c(OC)cc2CCN1C(=S)SCc1ccccc1 [Compound 14]
- fold increase of IC50 relative to 13 [4]: about 24 fold
- fold increase of IC50 relative to 13 ([3]; PC3, 7 day, relative to compound 13): ~18 fold
- progress of cytotoxicity (IC50) over day 3, 5 and 7 [3, 5]: progressive decrease in IC50 values

SMILES: CC[C@H]1CN2CCc3cc(OC)c(OC)cc3[C@@H]2C[C@@H]1C[C@@H]1c2cc(OC)c(OC)cc2CCN1C(=O)/C=C(/C)C(=O)[O-].[Na+] [Compound 26]
- activation to emetine at pH 5.5 [1]: activated to emetine
- percent emetine released (hydrolysis to emetine) at pH 6.5 ([1]; within 48 hours): about 50%
- progress of cytotoxicity (IC50) over day 3, 5 and 7 [3]: an optimum IC50 value was obtained by day 5
- toxicity on three-week follow-up (healthy mice): no noticeable effect of toxicity
- percent weight change within 48 hours versus control group (healthy mice; iv): very similar to that obtained for the control group
- signs of toxicity (healthy mice; iv): no sign of toxicity

SMILES: CC[C@H]1CN2CCc3cc(OC)c(OC)cc3[C@@H]2C[C@@H]1C[C@@H]1c2cc(OC)c(OC)cc2CCN1C(=O)NCc1ccc(OC)cc1 [Compound 8]
- progress of cytotoxicity (IC50) over day 3, 5 and 7 [3]: progressive decrease in IC50 values

SMILES: CC[C@H]1CN2CCc3cc(OC)c(OC)cc3[C@@H]2C[C@@H]1C[C@@H]1c2cc(OC)c(OC)cc2CCN1C(=O)/C=C\C(=O)[O-].[Na+] [Compound 25]
- activation to emetine at pH 5.5 [1]: activated to emetine
